The record followed here is ChEMBL document CHEMBL1131230 (J Med Chem, 1998).

For orientation: logP means a log measure of how a compound divides between an organic and an aqueous phase. A higher logP goes with higher lipophilicity. In general, EC50 refers to the concentration that produces a half-maximal response. A lower EC50 goes with a more potent agent. The term IC50 denotes the concentration at which inhibition is half-maximal. Higher therefore signals a need for much substance.

Series [1] can be described thus: Partition coefficient (logP). Type of series: physicochemical. The note with it: octanol/water.
Series [2] has as its target T1, GABA A receptor alpha-1/beta-1/gamma-2 (Homo sapiens) (UniProt P14867+P18507+P18505). Briefly: Modulation of GABA-induced chloride currents (percentage of GABA EC20 response) against human alpha-1-beta-1-gamma-2 GABA-A receptor subunits expressed in Xenopus laevis oocytes. The class given is functional, cell-based. The note with it: Oocyte. A digest of the protocol:
(§1)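 Human α1, β1 and γ2 subunit cDNAs in pCDM8 (1.5 ng/30 nL) injected into nuclei of defolliculated stage V-VI Xenopus oocytes, which were cultured at 19 °C in supplemented MBS. Recording by two-electrode voltage clamp at -70 mV about 24 h after injection, with MBS perfusion at room temperature. Compounds came from 10 mM DMSO stocks diluted in MBS. Responses were normalized to a GABA control response, either EC20 or 10 mM GABA.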

Series [3] concerns the target T2, GABA A receptor alpha-1/beta-1/gamma-2 (Homo sapiens, UniProt P14867+P18505+P18507).
T2 sequence (P14867 whole entry): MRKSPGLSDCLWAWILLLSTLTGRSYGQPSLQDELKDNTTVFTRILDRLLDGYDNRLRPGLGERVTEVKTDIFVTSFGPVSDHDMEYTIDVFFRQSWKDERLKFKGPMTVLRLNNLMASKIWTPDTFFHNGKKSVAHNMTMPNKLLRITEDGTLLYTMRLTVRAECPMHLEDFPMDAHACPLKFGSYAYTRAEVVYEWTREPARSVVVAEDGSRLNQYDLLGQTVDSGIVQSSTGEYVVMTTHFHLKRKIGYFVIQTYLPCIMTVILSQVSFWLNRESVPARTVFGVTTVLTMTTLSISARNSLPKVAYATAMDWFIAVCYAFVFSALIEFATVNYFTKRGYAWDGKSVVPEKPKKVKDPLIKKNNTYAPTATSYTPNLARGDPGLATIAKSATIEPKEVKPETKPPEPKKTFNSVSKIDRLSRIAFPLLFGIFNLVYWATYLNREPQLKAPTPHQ
T2 sequence (P18507 whole entry): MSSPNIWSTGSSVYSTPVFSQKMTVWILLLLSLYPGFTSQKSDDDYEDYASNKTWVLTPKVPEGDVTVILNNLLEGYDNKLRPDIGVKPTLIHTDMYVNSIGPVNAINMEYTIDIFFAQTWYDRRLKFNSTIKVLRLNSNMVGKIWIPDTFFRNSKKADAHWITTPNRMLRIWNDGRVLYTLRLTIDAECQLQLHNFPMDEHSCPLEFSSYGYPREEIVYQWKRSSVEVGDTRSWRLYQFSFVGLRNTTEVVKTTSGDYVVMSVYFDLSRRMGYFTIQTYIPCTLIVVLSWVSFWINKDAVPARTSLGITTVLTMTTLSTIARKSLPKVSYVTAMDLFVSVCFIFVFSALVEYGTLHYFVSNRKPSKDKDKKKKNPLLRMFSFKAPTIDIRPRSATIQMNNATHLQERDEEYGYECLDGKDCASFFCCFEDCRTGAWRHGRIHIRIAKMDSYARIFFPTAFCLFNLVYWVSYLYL
T2 sequence (P18505 whole entry): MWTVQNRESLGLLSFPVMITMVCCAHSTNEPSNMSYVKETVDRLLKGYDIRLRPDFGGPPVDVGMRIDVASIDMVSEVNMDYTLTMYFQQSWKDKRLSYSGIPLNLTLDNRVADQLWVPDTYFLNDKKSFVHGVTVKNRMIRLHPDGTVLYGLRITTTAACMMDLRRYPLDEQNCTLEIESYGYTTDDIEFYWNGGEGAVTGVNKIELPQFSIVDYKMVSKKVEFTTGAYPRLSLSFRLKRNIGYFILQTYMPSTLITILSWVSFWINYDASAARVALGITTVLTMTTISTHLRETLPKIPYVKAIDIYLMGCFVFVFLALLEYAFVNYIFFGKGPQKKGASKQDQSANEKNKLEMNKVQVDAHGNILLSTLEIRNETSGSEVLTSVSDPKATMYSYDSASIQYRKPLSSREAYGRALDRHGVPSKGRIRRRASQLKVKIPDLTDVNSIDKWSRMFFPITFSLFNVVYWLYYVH
Briefly: Modulation of GABA-induced chloride currents in Xenopus laevis oocytes expressing human alpha-1-beta-1-gamma-2 GABA-A receptor subunits. Type of series: functional, cell-based, Oocyte. The gist of the method:
as §1

Series [4] concerns the target T1, GABA A receptor alpha-1/beta-1/gamma-2 (Homo sapiens). As to the kind of experiment: Direct activation of chloride currents (percentage of 10 mM GABA response) in Xenopus laevis oocytes expressing human alpha-1-beta-1-gamma-2 GABA-A receptor subunits. The note with it: Oocyte. The class given is functional, cell-based. A digest of the protocol: as §1
Series [5] has as its target GABA-A receptor; anion channel. As to the kind of experiment: Inhibition of [35S]TBPS binding to GABA-A receptor in rat cerebral cortex. Type of series: tissue-based. A digest of the protocol: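 Unwashed cortical membranes from male Sprague-Dawley rats (180-200 g), homogenized in 50 mM Tris-citrate pH 7.4 with […], centrifuged at 20000g and resuspended in buffer. Final 1 nM [35S]TBPS with 0.20-0.25 mg protein and NaCl, 90 min at 25 °C, then GF/B filtration and scintillation counting. Nonspecific binding defined with 100 µM picrotoxin.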

The target of series [6] is T2, GABA A receptor alpha-1/beta-1/gamma-2. Briefly: Direct activation of chloride current in Xenopus laevis oocytes expressing human alpha-1-beta-1-gamma-2 GABA-A receptor subunits. The class given is functional, cell-based, Oocyte. A digest of the protocol: as §1
Series [7] relates to GABA-A receptor; anion channel. As to the kind of experiment: In vitro inhibition of [35S]TBPS binding to Gamma-aminobutyric acid A (GABA-A) receptor of rat cerebral cortex (No displacement). Type of series: tissue-based.

Turning to `CC(C)c1cc(C(=O)c2ccccc2)cc(C(C)C)c1O`, the logP in series [1] was 5.91. For the same molecule, in series [2], the Max potentiation came to 220%. In addition, the EC50 was 9 µM in series [3] and 47 µM in series [6]. Moreover, the Max activation in series [4] worked out at 41%. The molecule further had an IC50 in series [5] of 0.85 µM.
For `CC(C)c1cc(N)cc(C(C)C)c1O`, the logP in series [1] worked out at 3.1. The same molecule came in with an IC50 in series [5] of 23.6 µM.
Regarding `CC(C)c1cccc(C(C)C)c1OC(=O)CN1CCCC1`, the IC50 in series [5] worked out at 6.52 µM.
Take `COC(=O)c1cccc(C(C)C)c1O`: the IC50 in series [5] worked out at 39.5 µM.
`CC(C)c1cc([N+](=O)[O-])cc(C(C)C)c1O` showed a logP in series [1] of 4.71. For the same molecule, in series [5], the IC50 is 1.95 µM.
For the molecule `CCCN(CCC)CC(=O)Oc1c(C(C)C)cccc1C(C)C`, the IC50 result in series [7] was “Not Active”.
`CC(C)c1cc(N(C)C)cc(C(C)C)c1O` gave a logP in series [1] of 4.52. The same molecule had a half-maximal inhibitory concentration (IC50) in series [5] of 5.7 µM.
With `CC(=O)Oc1c(C(C)C)cccc1C(C)C`, the IC50 in series [5] was 8.5 µM.
For the molecule `CC(C)c1cc(Br)cc(C(C)C)c1O`, the log partition coefficient (logP) in series [1] was 5.49. Further, the Max potentiation in series [2] is 223%. In addition, the EC50 in series [3] was found to be 12 µM; in series [6], 38 µM. Further, the Max activation in series [4] was 34%. The molecule further came in with a 50% inhibitory concentration (IC50) in series [5] of 1.07 µM.
Take `COC(CNCC(=O)Oc1c(C(C)C)cccc1C(C)C)OC`: the IC50 in series [5] was found to be 15.6 µM.
Turning to `CC(C)c1cccc(C(C)C)c1OC(=O)c1ccccc1`, in series [5], the IC50 stood at 15.2 µM.
As to `CC(C)c1cccc(C(C)C)c1O` [PROPOFOL], the logP in series [1] was found to be 4.33. Further, the Max potentiation in series [2] came to 296%. In addition, the results for the EC50 in series [3] and in series [6] were 8 µM and 44 µM, respectively. This molecule yielded a Max activation in series [4] of 38%.
Turning to `CC(C)c1cc(NC(=O)C(F)(F)F)cc(C(C)C)c1O`, in series [1], the logP worked out at 4.46. Besides, the IC50 in series [5] came to 14 µM.
The molecule `CC(C)c1cc(I)cc(C(C)C)c1O` gave a log partition coefficient (logP) in series [1] of 5.75. Further, the Max potentiation in series [2] is 311%. The EC50 is 12 µM in series [3] and 51 µM in series [6]. Besides, in series [4], the Max activation amounted to 36%. For the same molecule, the half-maximal inhibitory concentration (IC50) in series [5] stood at 1.2 µM.
The molecule `CC(C)c1cc(NS(C)(=O)=O)cc(C(C)C)c1O` yielded a log partition coefficient (logP) in series [1] of 3.14. For the same molecule, the IC50 in series [5] stood at 131 µM.
In turn, `COc1c(C(C)C)cccc1C(C)C` came in with an IC50 in series [5] of 37 µM.
As to `CC(C)c1cccc(C(=O)O)c1O`, the IC50 result in series [7] is recorded as “Not Active”.
The same measure, in the same setting: the value for `CC(C)c1cc([N+](C)(C)C)cc(C(C)C)c1O.[I-]` was “Not Active”.
The molecule `CCN(CC)CC(=O)Oc1c(C(C)C)cccc1C(C)C` registered an IC50 in series [5] of 21.8 µM.
In the case of `COS(=O)(=O)c1cc(C(C)C)c(O)c(C(C)C)c1`, the logP in series [1] was found to be 3.7. Further, the IC50 in series [5] was 9.4 µM.
Regarding `CC(=O)Nc1cc(C(C)C)c(O)c(C(C)C)c1`, the IC50 entry in series [7] is “Not Active”.
The molecule `CC(C)c1cc(C=O)cc(C(C)C)c1O` yielded a logP in series [1] of 4.3. The IC50 in series [5] was 5.8 µM.
In the case of `CC(C)c1cccc(C(C)C)c1OC(=O)CN1CCOCC1`, in series [7], the IC50 result is “Not Active”.
For `CC(C)c1cc(Cl)cc(C(C)C)c1O`, in series [1], the logP worked out at 5.34. For the same molecule, the Max potentiation in series [2] came to 205%. Moreover, the figures for the EC50 in series [3] and in series [6] were 10 µM and 38 µM, respectively. In series [4], this molecule gave a Max activation of 37%. Besides, in series [5], the IC50 was found to be 1.44 µM.
On to `CC(C)c1cc(CN(C)C)cc(C(C)C)c1O`, for which the logP in series [1] amounted to 2.5. In series [5], the IC50 was found to be 739 µM.
